Experimental data of several laboratories.
MET: Hepatocyte growth factor receptor (MET, Homo sapiens, UniProt P08581)
MET M1250T: Hepatocyte growth factor receptor (MET, Homo sapiens, UniProt P08581, M1250T)
MET Y1235D: Hepatocyte growth factor receptor (MET, Homo sapiens, UniProt P08581, Y1235D)

Compound | target | observed | action | method | concentration | quantity | result
CC(C)(C)c1cc(C=C(C#N)C#N)cc(Br)c1O | MET | enzyme activity | inhibitor |  | 0.5 µM | remaining activity | 111%
C#Cc1n[nH]c2c(-c3cn(C(C)c4ccccn4)c(=O)[nH]c3=O)cc(F)cc12 (stereo not shown) | Hepatocyte growth factor receptor (MET, Homo sapiens, UniProt P08581, D1228H) | enzyme activity | inhibitor |  | 1 µM | inhibition | 100%
Cc1nn(C)cc1-c1nc2c(N3CCN(Cc4ccc(Cl)cc4)CC3)c(Cl)cnc2[nH]1 | MET | binding |  | competition with immobilised ligand | 1 µM | remaining binding | 83%
Cn1cncc1[C@](O)(COc1ccc(C#N)cc1-c1ccc(OC(F)(F)F)cc1)c1ccc(C#N)cc1 | MET M1250T | cell-free assay |  | competition with immobilised ligand | 1 µM | remaining binding | 100%
Nc1ncc(-c2nc(N3CCOCC3)nc(N3CCOCC3)n2)c(C(F)F)n1 | MET Y1235D | cell-free assay |  | competition with immobilised ligand | 10 µM | remaining binding | 92%
O=c1[nH]c2ccccc2n1C1CCN(Cc2ccc(-c3[nH]c4cc5ncnc5cc4nc3-c3ccccc3)cc2)CC1 | MET | cell-free assay |  |  | 0.5 µM | remaining signal | 102%
Cn1cc(-c2cc(F)cc(N3CCn4c(cc5c4CCCC5)C3=O)c2CO)cc(Nc2ccc(N3CCN(C4COC4)CC3)cn2)c1=O | MET | enzyme activity | inhibitor |  | 0.1 µM | inhibition | 15%
N#CC1(c2ccccn2)CCN(Cc2cc(C(=O)O)c(=O)n3ccccc23)CC1 | MET Y1235D | cell-free assay |  | competition with immobilised ligand | 1 µM | remaining binding | 99%
COc1ncccc1-c1cnn2ccc(N3CCN(C(=O)OC(C)C)CC3)nc12 | MET | binding |  | competition with immobilised ligand | 1 µM | remaining binding | 88%
Cn1cc(-c2cccc(N3CCc4c(sc5c4CC(C)(C)C5)C3=O)c2CO)cc(Nc2ccncn2)c1=O | MET M1250T | enzyme activity | inhibitor |  | 1 µM | inhibition | 5%
